Measured values taken from PubChem BioAssay AID602152 (Broad Institute, 2011).
Calls of active or inactive are those of the source.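 The calls were made as follows: active = efflux reduced below the neutral control level, like a known efflux blocker; inactive = efflux raised or left unchanged.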

Assay: free cholesterol release via mSR-BI to HDL – ldlA[mSR-BI] cells, [3H]cholesterol, dry powder, mechanism study for SR-BI HDL uptake inhibitor project, dose response (AID 602152)
Conditions: [3H]cholesterol efflux to HDL, LSC; at 25 µM (top of the series)
In short: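 Material: ldlA[mSR-BI] cells, mouse SR-BI expressing | Buffer or medium: Assay medium at pH 7.4 with 0.5% DMSO | Probe or stimulus: HDL, 100 µg/mL | Doses: Compounds delivered in 0.5% DMSO | Times: 2-day [3H]cholesterol labelling, 24-h FAF-BSA equilibration, 1-h compound preincubation, 2-h efflux | Technique: Liquid scintillation counting of 3H in medium and cells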

SMILES | efflux, percent of neutral control
C[C@H](C(=O)NC1CCCC1)N(C(=O)Cn1nnc(-c2ccc3c(c2)OCO3)n1)C1CCCCC1 | 6.75% (active)
COCC(=O)N1CCc2cc(-c3csc(NC(=O)c4cc(OC)cc(OC)c4)n3)ccc21 | 9.23% (active)
